PMC10582660 (Clinical and Translational Science, 2023)

Experiments:
OATP1B3 = target: T1, OATP1B3 (Homo sapiens, UniProt Q9NPD5); experiment: Raloxifene as a substrate for uptake transporters; type: in vitro ADME; details: raloxifene 1, 10 μM, 2, 20 min, two‐fold cutoff
T1 sequence (Q9NPD5 1-702): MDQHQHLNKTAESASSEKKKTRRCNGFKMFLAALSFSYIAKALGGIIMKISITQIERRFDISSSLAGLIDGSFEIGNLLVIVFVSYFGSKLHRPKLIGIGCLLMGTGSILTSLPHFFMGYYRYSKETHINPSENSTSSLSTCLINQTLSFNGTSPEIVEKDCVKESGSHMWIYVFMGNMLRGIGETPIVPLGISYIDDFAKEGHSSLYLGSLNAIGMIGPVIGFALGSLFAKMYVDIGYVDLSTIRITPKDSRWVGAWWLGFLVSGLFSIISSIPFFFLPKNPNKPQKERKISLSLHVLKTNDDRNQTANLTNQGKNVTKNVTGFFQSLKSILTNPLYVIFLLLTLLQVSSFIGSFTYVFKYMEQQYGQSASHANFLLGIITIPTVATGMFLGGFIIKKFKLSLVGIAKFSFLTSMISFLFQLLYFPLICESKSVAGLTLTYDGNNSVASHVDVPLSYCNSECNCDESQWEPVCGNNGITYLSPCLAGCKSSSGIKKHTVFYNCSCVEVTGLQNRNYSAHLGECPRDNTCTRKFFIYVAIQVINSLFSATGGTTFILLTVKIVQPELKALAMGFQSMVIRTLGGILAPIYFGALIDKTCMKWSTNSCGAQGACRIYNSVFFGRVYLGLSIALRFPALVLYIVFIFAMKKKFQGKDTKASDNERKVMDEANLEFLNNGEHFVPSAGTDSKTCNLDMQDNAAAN
Summary of the method: (§1)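 Uptake of test compound (1 and 10 μM, 2 and 20 min) measured in transporter-expressing HEK293 or MDCKII cells or inside-out membrane vesicles. Run with positive-control probe substrates and inhibitors, plus empty-vector or untransfected control cells. Fold-accumulation relative to control cells judged against a two-fold cutoff for substrate status.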

[1] = Follow-up exploratory clinical study: plasma pharmacokinetics; type: in vivo, human; details: for Cmax / Tmax / AUC(0-t): both, human, plasma, oral; for AUC(0-t): AUC0–48h, geometric mean (CV%)
Summary of the method: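 Six healthy adults (3 male, 3 female) in sequential arms ≥7 days apart: oral test compound with water, then with acute brewed green tea, then tea alone. Plasma sampled 0–48 h at the main-study times. Analysed by UHPLC–MS/MS for parent and glucuronides. […] Green tea/baseline ratios on log-transformed data, paired two-tailed t-test.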

OCT2 = target: T2, OCT2 (Homo sapiens, UniProt O15244); experiment: Raloxifene as a substrate for uptake transporters; type: in vitro ADME; details: raloxifene 1, 10 μM, 2, 20 min, two‐fold cutoff
T2 sequence (O15244 1-555): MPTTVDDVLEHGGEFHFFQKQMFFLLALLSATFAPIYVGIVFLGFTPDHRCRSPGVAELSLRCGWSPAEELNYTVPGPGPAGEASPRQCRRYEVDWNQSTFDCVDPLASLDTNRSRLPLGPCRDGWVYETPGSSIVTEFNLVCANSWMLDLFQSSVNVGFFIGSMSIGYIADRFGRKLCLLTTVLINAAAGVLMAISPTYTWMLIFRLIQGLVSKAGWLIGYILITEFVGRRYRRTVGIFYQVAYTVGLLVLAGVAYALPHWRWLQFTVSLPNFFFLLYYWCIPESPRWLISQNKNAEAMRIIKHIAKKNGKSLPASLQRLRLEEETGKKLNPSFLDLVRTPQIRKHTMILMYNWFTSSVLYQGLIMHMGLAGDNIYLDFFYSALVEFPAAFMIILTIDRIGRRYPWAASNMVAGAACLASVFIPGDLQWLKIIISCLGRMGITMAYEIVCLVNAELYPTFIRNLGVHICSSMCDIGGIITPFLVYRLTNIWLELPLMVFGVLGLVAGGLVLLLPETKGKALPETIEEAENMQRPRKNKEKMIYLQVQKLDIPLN
Summary of the method: as §1

OAT3 = target: T3, OAT3 (Homo sapiens, UniProt Q8TCC7); experiment: Raloxifene as a substrate for uptake transporters; type: in vitro ADME; details: raloxifene 1, 10 μM, 2, 20 min, two‐fold cutoff
T3 sequence (Q8TCC7 1-542): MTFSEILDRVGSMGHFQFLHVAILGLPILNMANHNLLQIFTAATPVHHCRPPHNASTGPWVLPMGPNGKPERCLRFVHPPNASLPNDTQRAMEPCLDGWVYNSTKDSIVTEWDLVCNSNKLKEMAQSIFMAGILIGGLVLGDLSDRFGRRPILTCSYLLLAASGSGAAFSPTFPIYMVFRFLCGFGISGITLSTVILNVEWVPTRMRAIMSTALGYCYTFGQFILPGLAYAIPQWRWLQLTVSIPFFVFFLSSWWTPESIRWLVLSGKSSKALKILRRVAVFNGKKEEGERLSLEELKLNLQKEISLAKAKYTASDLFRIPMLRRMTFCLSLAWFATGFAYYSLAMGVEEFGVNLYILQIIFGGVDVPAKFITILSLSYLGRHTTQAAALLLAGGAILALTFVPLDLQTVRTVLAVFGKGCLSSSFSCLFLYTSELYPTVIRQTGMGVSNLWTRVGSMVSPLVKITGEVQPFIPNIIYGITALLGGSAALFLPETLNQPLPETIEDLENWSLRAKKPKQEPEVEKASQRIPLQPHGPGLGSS
Summary of the method: as §1

OATP1B1 = target: T4, OATP1B1 (Homo sapiens, UniProt Q9Y6L6); experiment: Raloxifene as a substrate for uptake transporters; type: in vitro ADME; details: raloxifene 1, 10 μM, 2, 20 min, two‐fold cutoff
T4 sequence (Q9Y6L6 1-691): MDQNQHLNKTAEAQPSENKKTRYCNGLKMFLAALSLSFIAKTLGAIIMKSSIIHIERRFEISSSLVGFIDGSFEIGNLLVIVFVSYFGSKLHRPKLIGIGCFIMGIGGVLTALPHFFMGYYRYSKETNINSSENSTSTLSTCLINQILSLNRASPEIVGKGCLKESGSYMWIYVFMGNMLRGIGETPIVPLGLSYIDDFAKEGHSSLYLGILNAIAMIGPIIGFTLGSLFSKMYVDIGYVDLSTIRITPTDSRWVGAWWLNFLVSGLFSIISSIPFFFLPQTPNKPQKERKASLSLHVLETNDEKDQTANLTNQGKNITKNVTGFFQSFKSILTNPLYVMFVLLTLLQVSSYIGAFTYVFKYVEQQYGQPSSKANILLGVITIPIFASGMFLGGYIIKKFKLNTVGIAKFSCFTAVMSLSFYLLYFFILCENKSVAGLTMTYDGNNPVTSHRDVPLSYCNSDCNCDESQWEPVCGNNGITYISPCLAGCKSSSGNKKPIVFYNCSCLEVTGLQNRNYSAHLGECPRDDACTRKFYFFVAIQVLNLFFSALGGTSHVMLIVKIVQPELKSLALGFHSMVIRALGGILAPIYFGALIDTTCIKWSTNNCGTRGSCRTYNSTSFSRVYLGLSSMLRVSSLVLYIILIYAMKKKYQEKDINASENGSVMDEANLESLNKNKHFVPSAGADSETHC
Summary of the method: as §1

[2] = follow-up study, acute green tea vs baseline

- fold‐accumulation (OATP1B3): 1.56–1.70
- Cmax [1]: 0.28 nM
- Tmax [1]: 1 h
- Cmax ([1]; 60 mg): 0.32 nM
- Tmax ([1]; 60 mg): 1.25 h
- AUC(0-t) ([1]; 60 mg, follow-up study, six healthy adults, baseline): 8.25 nM·h
- AUC(0-t) ([1]; follow-up study, acute green tea): 7.46 nM·h
- AUC0–48h green tea/baseline ratio (90% CI) [1, 2]: 0.90 (0.77–1.03)
- Cmax,1 green tea/baseline ratio (90% CI) [1, 2]: 0.87 (0.72–1.07)
- magnitude of the decrease in raloxifene AUC with green tea ([1]; follow‐up study): 10%
- fold‐accumulation (OCT2): 0.90–1.15
- fold‐accumulation (OAT3): 0.75–1.03
- fold‐accumulation (OATP1B1): 1.04–1.19
SMILES: O=C(c1ccc(OCCN2CCCCC2)cc1)c1c(-c2ccc(O)cc2)sc2cc(O)ccc12 [Raloxifene, raloxifene, reference compound]
